# Measurements reported in ChEMBL document CHEMBL5370536, “Design, synthesis, and biological activity of dual monoamine oxidase A and heat shock protein 90 inhibitors, N-Methylpropargylamine-conjugated 4-isopropylresorcinol for glioblastoma” (Eur J Med Chem, 2023).
# Active and inactive are the calls of the source. No cut-off for these calls is given here.
# How the values were obtained:
# [1] = biological target: T1, Amine oxidase [flavin-containing] A (Mus musculus, UniProt Q64133); assay: Inhibition of MAO A in mouse GL26 cells preincubated for 20 mins followed by 14C-labeled 5-hydroxytryptamine addition and measured after 20 mins by scintillation counter analysis; type: cell-based
# T1 sequence (Q64133 whole entry): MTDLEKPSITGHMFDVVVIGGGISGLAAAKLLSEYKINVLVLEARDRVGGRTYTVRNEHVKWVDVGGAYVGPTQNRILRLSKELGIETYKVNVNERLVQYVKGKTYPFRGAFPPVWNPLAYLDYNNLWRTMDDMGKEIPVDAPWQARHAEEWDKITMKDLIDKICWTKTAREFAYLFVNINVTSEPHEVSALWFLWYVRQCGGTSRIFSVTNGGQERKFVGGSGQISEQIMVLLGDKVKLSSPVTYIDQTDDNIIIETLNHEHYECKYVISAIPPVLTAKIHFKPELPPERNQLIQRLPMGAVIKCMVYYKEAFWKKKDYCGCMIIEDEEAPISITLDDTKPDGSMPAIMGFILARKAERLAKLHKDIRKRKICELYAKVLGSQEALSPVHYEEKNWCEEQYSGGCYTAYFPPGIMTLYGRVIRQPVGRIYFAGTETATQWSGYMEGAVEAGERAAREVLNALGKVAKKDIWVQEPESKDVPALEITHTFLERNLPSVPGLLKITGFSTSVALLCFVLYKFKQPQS
# [2] = biological target: Heat shock protein HSP 90-alpha (Homo sapiens, UniProt P07900); assay: Inhibition of human recombinant HSP90alpha preincubated for 30 mins followed by FITC-GM addition and mesured after 3 hrs by fluorescence polarization assay
# [3] = Antiproliferative activity against mouse GL26 cells assessed as inhibition of cell growth measured after 48 hrs by MTT assay; type: functional, cell-based; conditions: GL26, 48 h
# Summary of the method: (§1)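 Cells plated at 5×10³ per well 24 h before compound and grown in DMEM with 10% FBS at 37°C, 5% CO₂. After 48 h exposure, the medium was replaced with 0.5 mg/mL MTT for 3 h. Formazan was dissolved in DMSO and read at 570 nm.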
# [4] = system: U-251; assay: Antiproliferative activity against human Temozolomide-resistant U-251 cells assessed as inhibition of cell growth measured after 48 hrs by MTT assay; type: functional, cell-based; conditions: U-251, 48 h; summary of the method: as §1
# [5] = system: GL26; assay: Downregulation of HER2 expression in mouse GL26 cells incubated for 24 hrs by Western blot analysis; type: functional, cell-based; conditions: dose 0.1-3 µM
# [6] = system: GL26; assay: Downregulation of Akt phosphorylation expression at Ser 473 residues in mouse GL26 cells incubated for 24 hrs by Western blot analysis; type: functional, cell-based; conditions: dose 0.1-3 µM
# [7] = system: U-251; assay: Downregulation of HER2 expression in human Temozolomide-resistant U-251 cells incubated for 24 hrs by Western blot analysis; type: functional, cell-based; conditions: dose 0.1-3 µM
# [8] = system: U-251; assay: Downregulation of Akt phosphorylation expression at Ser 473 residues in human Temozolomide-resistant U-251 cells incubated for 24 hrs by Western blot analysis; type: functional, cell-based; conditions: dose 0.1-3 µM
# [9] = system: U-87 MG; assay: Antiproliferative activity against human U-87 MG cells assessed as inhibition of cell growth measured after 72 hrs by CCK8 method; type: functional, cell-based, U-87MG ATCC
# Summary of the method: (§2)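 Cell lines from ATCC or from patient surgical specimens (P1S, P3, P3R), kept in DMEM with 10% FBS and 1% penicillin/streptomycin at 37°C, 5% CO₂. P3R medium also held 50 μM TMZ. Cells were seeded at 2×10³/well 24 h before compound, then exposed 72 h.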
# [10] = Antiproliferative activity against human U373 MG cells assessed as inhibition of cell growth measured after 72 hrs by CCK8 method; type: functional, cell-based, U-373MG ATCC; summary of the method: as §2
# [11] = system: LN-229; assay: Antiproliferative activity against human LN-229 cells assessed as inhibition of cell growth measured after 72 hrs by CCK8 method; type: functional, cell-based; conditions: LN-229, 72 h; summary of the method: as §2
# [12] = system: A 172; assay: Antiproliferative activity against human A-172 cells assessed as inhibition of cell growth measured after 72 hrs by CCK8 method; type: functional, cell-based; conditions: A 172, 72 h; summary of the method: as §2
# [13] = system: T98G; assay: Antiproliferative activity against human T98G cells assessed as inhibition of cell growth measured after 72 hrs by CCK8 method; type: functional, cell-based; summary of the method: as §2
# [14] = Antiproliferative activity against human patient-derived, TMZ-resistant and concurrent chemo-radiotherapy (CCRT)-resistant P1S cell assessed as inhibition of cell growth measured after 72 hrs by CCK8 method; type: functional, cell-based; summary of the method: as §2
# [15] = Antiproliferative activity against human patient-derived P3 cell assessed as inhibition of cell growth measured after 72 hrs by CCK8 method; type: functional, cell-based; summary of the method: as §2
# [16] = Antiproliferative activity against human patient-derived TMZ-resistant GBM cells with MGMT negative P3R cell assessed as inhibition of cell growth measured after 72 hrs by CCK8 method; type: functional, cell-based; summary of the method: as §2
# [17] = system: U-251; assay: Upregulation of HSP70 expression in human Temozolomide-resistant U-251 cells incubated for 24 hrs by Western blot analysis; type: functional, cell-based; conditions: dose 0.1-3 µM
# [18] = system: GL26; assay: Upregulation of HSP70 expression in mouse GL26 cells incubated for 24 hrs by Western blot analysis; type: functional, cell-based; conditions: dose 0.1-3 µM
# [19] = system: GL26; assay: Downregulation of IFN-gamma induced PD-L1 expression in mouse GL26 cells incubated for 24 hrs by flow cytometry analysis; type: functional, cell-based
# Summary of the method: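 GL26 cells at 3.6 × 10⁵ per well were treated at various concentrations with or without 10 ng/mL IFN-γ for 24 h. Cells were stained with goat anti-PD-L1 for 1 h in PBS/0.05% BSA, then FITC donkey anti-goat for 1 h, and read by flow cytometry. MFI was normalised to the secondary-antibody-only isotype control and expressed as an MFI ratio.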
# [20] = system: HCT-116; assay: Downregulation of PD-L1 expression in human HCT-116 cells; type: functional, cell-based
# Summary of the method: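 HCT116 cells at 3 × 10⁵ per well were treated at various concentrations with or without 20 ng/mL IFN-γ for 48 h. Cells were stained with mouse anti-PD-L1 for 1 h in PBS/0.05% BSA, then FITC goat anti-mouse for 1 h. Surface FITC mean fluorescence intensity was measured by flow cytometry.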
# [21] = Antitumor activity against mouse GL26 cells xenografted in C57BL/6J mouse model assessed as tumor growth inhibition at 25 mg/kg, ip administered daily for 3 days followed by every 3 days for 14 days by caliper method relative to control; type: functional; conditions: GL26, 336 h, time 14 day, read-out: TGI
# Summary of the method: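 Male C57BL/6J mice aged 8-9 weeks received 2 × 10⁵ GL26 cells subcutaneously in the lower back. From day 9 after implantation, once tumours were palpable, 25 mg/kg was given i.p. daily for 3 days and then every 3 days over 14 days. Caliper volume was length × width² ÷ 2. TGI% was taken relative to the mean tumour size of the vehicle group.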
# [22] = Toxicity in C57BL/6J mouse assessed as change in body weight at 25 mg/kg, ip measured after 3 days; type: organism-based; conditions: in vivo, 72 h, time 3 day
# Summary of the method: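 Male C57BL/6J mice, 8-9 weeks old, given 2 × 10⁵ GL26 cells subcutaneously in the lower back. From day 9, when tumor was visible, dosing was i.p. for 14 days with vehicle, clorgyline 10 mg/kg daily, or test compounds 25 mg/kg daily for the first 3 days then every 3 days. Tumor was measured by caliper, volume = length × width² ÷ 2, and TGI% was taken against the vehicle-group mean. Body weight was tracked.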
# [23] = system: SF-268; assay: Growth inhibition of human SF-268 cells incubated for 48 hrs by SRB assay; type: functional
# Summary of the method: (§3)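 NCI-60 panel screen: cells seeded at 5000 to 40000 per well according to doubling time, 24 h before drug addition at various concentrations. A time-zero plate was TCA-fixed at drug addition. After 48 h drug exposure, growth was read by sulforhodamine B staining. Percent growth = [(Ti − Tz)/(C − Tz)] × 100, and GI50 is the concentration at which this equals 50.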
# [24] = system: SF-295; assay: Growth inhibition of human SF-295 cells incubated for 48 hrs by SRB assay; type: functional; summary of the method: as §3
# [25] = system: SF-539; assay: Growth inhibition of human SF-539 cells incubated for 48 hrs by SRB assay; type: functional; summary of the method: as §3
# [26] = system: SNB-19; assay: Growth inhibition of human SNB-19 cells incubated for 48 hrs by SRB assay; type: functional; summary of the method: as §3
# [27] = system: SNB-75; assay: Growth inhibition of human SNB-75 cells incubated for 48 hrs by SRB assay; type: functional; summary of the method: as §3
# [28] = system: U-251; assay: Growth inhibition of human U-251 cells incubated for 48 hrs by SRB assay; type: functional; summary of the method: as §3
# [29] = system: HL-60; assay: Growth inhibition of human HL-60 cells incubated for 48 hrs by SRB assay; type: functional; summary of the method: as §3
# [30] = system: K562; assay: Growth inhibition of human K562 cells incubated for 48 hrs by SRB assay; type: functional; summary of the method: as §3
# [31] = system: RPMI-8226; assay: Growth inhibition of human RPMI-8226 cells incubated for 48 hrs by SRB assay; type: functional; summary of the method: as §3
# [32] = system: A549; assay: Growth inhibition of human A549 cells incubated for 48 hrs by SRB assay; type: functional; summary of the method: as §3
# [33] = system: NCI-H460; assay: Growth inhibition of human NCI-H460 cells incubated for 48 hrs by SRB assay; type: functional; summary of the method: as §3
# [34] = system: NCI-H522; assay: Growth inhibition of human NCI-H522 cells incubated for 48 hrs by SRB assay; type: functional; summary of the method: as §3
# [35] = system: HCT-116; assay: Growth inhibition of human HCT-116 cells incubated for 48 hrs by SRB assay; type: functional; summary of the method: as §3
smiles,measurement,setting,value
C#CCN(C)CCCOc1cc(N(CCC)C(=O)c2cc(C(C)C)c(O)cc2O)ccc1Cl,IC50,[1],860 nM
C#CCN(C)CCCOc1ccc(N(CCC)C(=O)c2cc(C(C)C)c(O)cc2O)cc1Cl,IC50,[1],3860 nM
same,IC50,[2],170 nM
same,IC50,[3],8420 nM
same,IC50,[4],> 10000 nM
C#CCN(C)CCCOc1cccc(N(CCC)C(=O)c2cc(C(C)C)c(O)cc2O)c1Cl,IC50,[1],880 nM
CC(C)c1cc(-c2n[nH]c(=O)n2-c2ccc3c(ccn3C)c2)c(O)cc1O [GANETESPIB],IC50,[1],> 10000 nM
same,IC50,[4],> 10000 nM
same,Activity,[5],Dose-Dependent Effect
same,Activity,[6],Dose-Dependent Effect
same,Activity,[7],Dose-Dependent Effect
same,Activity,[8],Dose-Dependent Effect
C#CCN(C)CCCOc1cccc(N(CC)C(=O)c2cc(C(C)C)c(O)cc2O)c1Cl,IC50,[1],2270 nM
C#CCN(C)CCCOc1ccc(N(C)C(=O)c2cc(C(C)C)c(O)cc2O)cc1Cl,IC50,[1],1770 nM
same,IC50,[2],19 nM
same,IC50,[3],730 nM
same,IC50,[4],840 nM
same,IC50,[9],350 nM
same,IC50,[10],1460 nM
same,IC50,[11],400 nM
same,IC50,[12],3310 nM
same,IC50,[13],460 nM
same,IC50,[14],860 nM
same,IC50,[15],2730 nM
same,IC50,[16],2530 nM
same,Activity,[5],Dose-Dependent Effect
same,Activity,[6],Dose-Dependent Effect
same,Activity,[7],Dose-Dependent Effect
same,Activity,[8],Dose-Dependent Effect
same,Activity,[17],Dose-Dependent Effect
same,Activity,[18],Dose-Dependent Effect
same,Activity,[19],Dose-Dependent Effect
same,Activity,[20],Active
same,inhibition in vivo at 25 mg/kg,[21],63.2%
same,Activity,[22],Toxic
same,GI50,[23],520 nM
same,GI50,[24],290 nM
same,GI50,[25],320 nM
same,GI50,[26],440 nM
same,GI50,[27],420 nM
same,GI50,[28],320 nM
same,GI50,[29],40 nM
same,GI50,[30],70 nM
same,GI50,[31],380 nM
same,GI50,[32],190 nM
same,GI50,[33],40 nM
same,GI50,[34],80 nM
same,GI50,[35],80 nM
C#CCN(C)CCCOc1cccc(N(C)C(=O)c2cc(C(C)C)c(O)cc2O)c1Cl,IC50,[1],> 10000 nM
